5 compounds from ChEMBL document CHEMBL1121906, “2-(Aminomethyl)phenols, a new class of saluretic agents. 2. Synthesis and pharmacological properties of the 5-aza isostere of 2-(aminomethyl)-4-(1,1-dimethylethyl)-6-iodophenol” (1981) can be followed below.

Structures are written as SMILES. Values joined by “and” are separate entries in the source; they are usually repeats but may differ in a detail not shown here. Equal entries are not always repeated.

Test [1] relates to Canis familiaris. Nature of the test: The saluretic(Cl-) effect of compound was measured in dogs after iv administration at 3 mg/kg dose; Cl-mequiv/min=303. In kind it is functional, Canis lupus familiaris.
For test [2], the system named is Canis familiaris. Put plainly: The saluretic(K+) effect of compound was measured in dogs after iv administration at 3 mg/kg dose; K+mequiv/min=20. In kind it is functional, Canis lupus familiaris.
Test [3] concerns Canis familiaris. Put plainly: The saluretic(Na+) effect of compound was measured in dogs after iv administration at 3 mg/kg dose; Na+ mequiv/min=279. The test is classed as functional, Canis lupus familiaris.
Test [4] has as its system Rattus norvegicus. Put plainly: The saluretic (Na+) effect of compound was measured in rats after oral administration at 27 mg/kg dose; Na+ mequiv*100/cage. In kind it is functional.
Test [5] has as its system Rattus norvegicus. Nature of the test: The saluretic (Na+) effect of compound was measured in rats after oral administration at 81 mg/kg dose; Na+ mequiv*100/cage. In kind it is functional.
Test [6] concerns Rattus norvegicus. Nature of the test: The saluretic (Na+) effect of compound was measured in rats after oral administration at 9 mg/kg dose; Na+ mequiv*100/cage. In kind it is functional.
Test [7] has as its system Rattus norvegicus. Nature of the test: The saluretic(Cl-) effect of compound was measured in rats after oral administration at 27 mg/kg dose; Cl-mequiv*100/cage=14. The test is classed as functional.
The test system of test [8] is Rattus norvegicus. Nature of the test: The saluretic(K+) effect of compound was measured in rats after oral administration at 81 mg/kg dose; K+mequiv*100/cage=14. The test is classed as functional.
Test [9] relates to Rattus norvegicus. Nature of the test: The saluretic(K+) effect of compound was measured in rats after oral administration at 9 mg/kg dose; K+mequiv*100/cage=14. The test is classed as functional.
In test [10] the test system is Rattus norvegicus. Put plainly: The saluretic(Cl-) effect of compound was measured in rats after oral administration at 3 mg/kg dose; Cl-mequiv*100/cage=14. The test is classed as functional.
Test [11] concerns Rattus norvegicus. Put plainly: The saluretic(Cl-) effect of compound was measured in rats after oral administration at 81 mg/kg dose; Cl-mequiv*100/cage=14. The test is classed as functional.
In test [12] the test system is Rattus norvegicus. Nature of the test: The saluretic(Cl-) effect of compound was measured in rats after oral administration at 9 mg/kg dose; Cl-mequiv*100/cage=14. The test is classed as functional.
In test [13] the test system is Rattus norvegicus. Nature of the test: The saluretic(K+) effect of compound was measured in rats after oral administration at 27 mg/kg dose; K+mequiv*100/cage=14. The test is classed as functional.
Test [14] relates to Rattus norvegicus. Nature of the test: The saluretic(K+) effect of compound was measured in rats after oral administration at 3 mg/kg dose; K+mequiv*100/cage=14. In kind it is functional.
Test [15] concerns Rattus norvegicus. Nature of the test: Mean arterial pressure was measured in hypertensive rat at dose of 20 mg/kg, po. The test is classed as functional, Artery. The procedure, abridged: (§1)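 Spontaneously hypertensive rats received the compound orally. The read-out was the maximum fall in mean arterial pressure (mmHg ± SE) and the duration of effect in hours. The number of rats varied by treatment, and the protocol follows an earlier report.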

Test [16] relates to Rattus norvegicus. Put plainly: Saluretic(Na+) effect of compound was measured in rats after oral administration at 3 mg/kg dose; Na+ mequiv*100/cage. In kind it is functional.
For test [17], the system named is Rattus norvegicus. Nature of the test: Saluretic(Na+) effect of compound was measured in rats after oral administration at 3 mg/kg dose; Na+ mequiv x 100/cage. In kind it is functional.
Test [18] deals with Rattus norvegicus. Nature of the test: The saluretic(Cl-) effect of compound was measured in rats after oral administration at 3 mg/kg dose; Cl- mequiv x 100/cage =14. The test is classed as functional.
Test [19] concerns Rattus norvegicus. Put plainly: The saluretic(K+) effect of compound was measured in rats after oral administration at 3 mg/kg dose; K+ mequiv x 100/cage=14. The test is classed as functional.
For test [20], the system named is Rattus norvegicus. Put plainly: Mean arterial pressure was measured in hypertensive rat at dose of 20 mg/kg, ip. Particulars: route intraperitoneal.
The species named for test [21] is Rattus norvegicus. Nature of the test: Duration of effect was measured in hypertensive rat. The test is classed as functional. The essentials: as §1
The test system of test [22] is Rattus norvegicus. Nature of the test: The saluretic (Na+)effect of compound was measured in rats after oral administration at 81 mg/kg dose. The test is classed as functional.
Test [23] concerns Rattus norvegicus. Put plainly: The saluretic(Cl-) effect of compound was measured in rats after oral administration at 3 mg/kg dose. The test is classed as functional.
Test [24] relates to Rattus norvegicus. Put plainly: The saluretic(Na+) effect of compound was measured in rats after oral administration at 27 mg/kg dose; Na+ mequiv*100/cage. The test is classed as functional.
Test [25] has as its system Rattus norvegicus. Nature of the test: The saluretic(Cl-) effect of compound was measured in rats after oral administration at 81 mg/kg dose. In kind it is functional.
Test [26] has as its system Rattus norvegicus. Nature of the test: The saluretic(K+) effect of compound was measured in rats after oral administration at 3 mg/kg dose. The test is classed as functional.
The test system of test [27] is Rattus norvegicus. Put plainly: The saluretic(K+) effect of compound was measured in rats after oral administration at 81 mg/kg dose. In kind it is functional.
Test [28] is filed under the species Rattus norvegicus. Put plainly: Duration of effect was measured in hypertensive rat. In kind it is functional. The procedure, abridged: as §1
Test [29] concerns Canis familiaris. Nature of the test: The saluretic(K+) effect of compound was measured in dogs after iv administration at 5 mg/kg dose; K+mequiv/min=20.
Test [30] relates to Canis familiaris. Put plainly: The saluretic(Cl-) effect of compound was measured in dogs after iv administration at 5 mg/kg dose; Cl-mequiv/min=303.
Test [31] deals with Canis familiaris. Put plainly: The saluretic(Na+) effect of compound was measured in dogs after iv administration at 5 mg/kg dose; Na+ mequiv/min=279.
Test [32] concerns Canis familiaris. Put plainly: The saluretic(K+) effect of compound was measured in dogs after iv administration at 2 mg/kg dose; K+mequiv/min=20. The test is classed as functional, Canis lupus familiaris.
Test [33] concerns Canis familiaris. Nature of the test: The saluretic(Na+) effect of compound was measured in dogs after iv administration at 2 mg/kg dose; Na+ mequiv/min=279. The test is classed as functional, Canis lupus familiaris.
The subject of test [34] is Canis familiaris. Nature of the test: The saluretic(Cl-) effect of compound was measured in dogs after iv administration; Cl-mequiv/min=303.

Take `CC(C)(C)c1cc(I)c(O)c(CN)c1`: the Diuretic effects is listed as 822 in test [1]; 66 in [2]; 716 in test [3]; 319 in test [4]; 351 in test [5]; 270 in test [6]. For the same compound, the Diuretic effects is listed as 435 in test [7]; 99 in test [8]; 77 in test [9]; 211 in test [10]; 489 in test [11]; 364 in test [12]. For the same compound, the Diuretic effects in [13] stood at 88; in [14], 51; in [16], 146. The compound further registered a Max fall in test [15] (dose 0.312 mg/kg, in the assay text read “0.312 mg/kg” for “20 mg/kg”) of 26 mmHg.
Regarding `CC(C)(C)c1cc(CN)c(O)cn1`, the Diuretic effects came to 303 in test [1]; 20 in [2]; 279 in [3]; 14 in [17]; 22 in test [4]; 63 in [5]. In addition, the Diuretic effects in [6] is given as 8; in [7], 37; in test [8], 23; in [9] it was 7; in test [18], 14; in test [11] it was 98. For the same compound, the values for the Diuretic effects in [12], in [13] and in [19] were 11, 15 and 14, respectively. Further, in [20], the Max fall stood at 12 mmHg.
For `NS(=O)(=O)c1cc2c(cc1Cl)NCNS2(=O)=O` [HYDROCHLOROTHIAZIDE], the Diuretic effects in [1] was 156; in [2], 33; in test [3], 166; in test [7] it was 156; in [8], 37; in test [10], 154. Moreover, the Diuretic effects in test [11] is recorded as 143; in [13] it was 34; in test [14], 34. In test [15] (dose 20 mg/kg), this compound registered a Max fall of 25 mmHg. The Duration in test [21] is <8 h and 12 h.
On to `CC(C)(C)c1cc(CN)c(O)c(I)n1`, for which the Diuretic effects is 276 in test [4]; 330 in test [22]; 351 and 444 in test [7] (27 mg/kg); 279 in test [23]; 276 in test [24]; 528 in test [25]. The Diuretic effects is 63 and 83 in test [13] (27 mg/kg); 51 in [26]; 108 in [27]; 178 in [16]; 48 in test [29]; 729 in test [30]. In test [31], the Diuretic effects amounted to 611. Moreover, in test [15] (dose 20 mg/kg), the Max fall is 13 mmHg. Also, the Duration in test [28] is over 24 h.
For `NS(=O)(=O)c1cc(C(=O)O)c(NCc2ccco2)cc1Cl` [FUROSEMIDE], the Diuretic effects in [32] was 141; in test [33], 960; in test [4], 125; in test [5], 244; in [6], 7; in test [7] (27 mg/kg), 213 and 370. Further, the Diuretic effects in test [8] was determined as 77; in [9], 14; in [12], 22; in [13], 55; in [34], 1081. Besides, in test [15] (dose 30 mg/kg, in the assay text read “30 mg/kg” for “20 mg/kg”), the Max fall is on record as 12 mmHg.
